From PubChem
TRPC4 PAM = positive allosteric modulators of TRPC4, primary screen, cell-based, mouse TRPC4beta, HEK293 mu-opioid, Fluo-4 calcium | AID 2227, 2009 | B-score at 10 µM | DAMGO EC20, Fluo-4 Ca2+ flux; active compounds read high | 0.42% of 310,000 active;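 active = B-score of calcium response area above 5 SD of library B-scores, with initial fluorescence ratio within 5 SD of library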;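 note: B-score of integrated fluorescence ratio over time as area under calcium response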
Target sequence (Q9QUQ5 whole entry, looked up): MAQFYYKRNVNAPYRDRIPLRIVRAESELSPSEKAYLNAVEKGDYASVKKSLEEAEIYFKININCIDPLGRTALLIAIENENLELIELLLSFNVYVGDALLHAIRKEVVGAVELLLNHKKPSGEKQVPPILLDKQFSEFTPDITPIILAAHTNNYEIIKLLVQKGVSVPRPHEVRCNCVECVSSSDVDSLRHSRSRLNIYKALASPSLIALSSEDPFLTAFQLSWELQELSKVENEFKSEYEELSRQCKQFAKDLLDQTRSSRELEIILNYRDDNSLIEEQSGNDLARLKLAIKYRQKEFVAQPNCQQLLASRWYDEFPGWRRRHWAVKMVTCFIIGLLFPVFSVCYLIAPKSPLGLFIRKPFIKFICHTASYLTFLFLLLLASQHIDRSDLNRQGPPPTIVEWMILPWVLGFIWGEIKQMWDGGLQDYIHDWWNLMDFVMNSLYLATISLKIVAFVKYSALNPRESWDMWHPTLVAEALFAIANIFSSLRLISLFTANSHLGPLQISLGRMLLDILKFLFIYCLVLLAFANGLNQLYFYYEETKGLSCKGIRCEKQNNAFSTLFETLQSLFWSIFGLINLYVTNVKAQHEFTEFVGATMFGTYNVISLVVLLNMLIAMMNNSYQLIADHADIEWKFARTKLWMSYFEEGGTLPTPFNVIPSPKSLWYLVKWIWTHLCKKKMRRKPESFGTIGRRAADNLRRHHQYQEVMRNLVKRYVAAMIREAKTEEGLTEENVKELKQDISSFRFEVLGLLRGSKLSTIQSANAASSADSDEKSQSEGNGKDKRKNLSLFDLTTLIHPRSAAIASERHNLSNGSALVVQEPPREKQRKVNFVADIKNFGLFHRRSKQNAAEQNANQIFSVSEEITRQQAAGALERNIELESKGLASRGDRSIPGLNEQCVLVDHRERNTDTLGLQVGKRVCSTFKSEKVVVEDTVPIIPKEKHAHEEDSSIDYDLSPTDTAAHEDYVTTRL
TRPC6 act = mouse TRPC6 channel activators, primary screen, cell-based, HEK293, membrane potential dye; B-score at 10 µM; 0.13% of 310,000 active; Short transient receptor potential channel 6 (Mus musculus), Q61143; HEK293-TRPC6 membrane potential dye fluorescence; active compounds read high;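 active = B-score of the integrated fluorescence ratio above library mean plus 3 SD, and starting fluorescence ratio within library mean plus 5 SD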;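 note: higher score means more depolarization so channel activation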
TRPC4 act = activators of mouse TRPC4 channel, primary screen, Fluo4 calcium, HEK293 TRPC4beta/mu-opioid cells; Fluo4 calcium fluorescence; active compounds read high; AID 2237, 2010; 0.49% of 310,000 active; B-score at 10 µM;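 active = B-score above 5 SD of library B-scores, and initial fluorescence ratio not above library mean plus 5 SD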;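 note: positive B-score marks a calcium rise read as TRPC4 activation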
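Technique: kinetic Fluo4 calcium fluorescence; Test system: TRPC4beta and mu-opioid receptor HEK293 stable cells; Measure: B-scored integrated calcium fluorescence ratio; Benchmarks: low control buffer alone, high control maximal DAMGO; Schedule: 45 min room-temperature Fluo4 loading, 110 s read.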
TRPC6 inh = mouse TRPC6 channel inhibitors, primary screen, cell-based, HEK293, membrane potential dye | Short transient receptor potential channel 6 (Mus musculus), Q61143 | ACh-evoked depolarization; active compounds read low | B-score at 10 µM | 1.1% of 310,000 active | AID 2553, 2010;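 active = B-score under library mean minus 3 SD, initial fluorescence not abnormally high, positive integrated signal ratio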;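 note: B-score derived from integrated fluorescence ratio over the kinetic read; more negative B-score means stronger inhibition of depolarization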
TRPC4 block = inhibitors of mouse TRPC4 channel, primary screen, Fluo4 calcium, HEK293 TRPC4beta/mu-opioid cells; Short transient receptor potential channel 4 (Mus musculus), Q9QUQ5; DAMGO-evoked Fluo4 calcium flux; active compounds read low; B-score at 10 µM; 0.39% of 300,000 active; AID 2247, 2010;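 active = B-score over 3 SD under the library average, no early fluorescence shift, positive overall ratio signal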
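Assay system – HEK293 line stably carrying TRPC4beta and mu-opioid receptor · Doses – single dose · Detection – Fluo4 calcium-dye fluorescence, kinetic read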
TRPC4 sel inh 2 = second selectivity test of TRPC6 inhibitors: effect on mouse TRPC4 | 42% of 920 active | inhibition, % at 10 µM | HEK293 TRPC4/MOR, membrane potential dye fluorescence; channel activated by saturating DAMGO dose | shares compounds with TRPC6 inh;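 active = compounds whose fluorescence signal differed from control wells by over 3 SD, either direction, in both duplicate plates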
TRPC4 spec = mouse TRPC4 modulation by TRPC6 hits, confirmation, selectivity assay for TRPC6 inhibitor project, cell-based, HEK293 TRPC4/mu-opioid, membrane potential dye. shares compounds with TRPC6 inh. membrane potential fluorescence. activity change, negative = inhibition, % at 10 µM. 61% of 920 active. AID 2777, 2010;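 active = rise or fall in signal beyond 3 SD of buffer-only wells in both replicate plates, either sign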;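 note: integrated kinetic ratio of fluorescence range over baseline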
HEK293 MPD ctr 2-1 = nonspecific membrane potential effects, parental HEK293, confirmation, counter-screen for TRPC6 inhibitor project, cell-based, second counter screen | shares compounds with TRPC6 inh | parental HEK293 membrane potential dye fluorescence; maximal acetylcholine challenge after compound addition | signal change vs control, % at 10 µM | 31% of 920 active | AID 2779, 2010;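 active = membrane potential signal moving either way by over 3 SD of the maximum-effect control, in both duplicate plates, meaning non-specific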
HEK293 MPD ctr-1 = membrane potential modulation in parental HEK293, confirmation, counter-screen for TRPC6 inhibitor project, cell-based. shares compounds with TRPC6 inh. parental HEK293 membrane potential dye fluorescence. membrane potential signal change, % at 10 µM. 60% of 920 active;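 active = membrane potential signal shifting up or down by more than 3 SD of buffer-only wells, on both duplicate plates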
HEK293 MPD ctr-2 = parental HEK293 membrane potential modulation, confirmation, counter-screen for TRPC6 modulator project, cell-based; shares compounds with TRPC6 inh; membrane potential dye fluorescence; membrane potential signal change, % at 10 µM; 51% of 2,400 active;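 active = membrane potential signal moves up or down beyond 5 SD from buffer-only wells, on both duplicate plates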
HEK293 MPD ctr 2-2 = parental HEK293 nonspecific activity of TRPC6 modulators, second screen. shares compounds with TRPC6 inh. membrane potential dye fluorescence; after compound, maximal acetylcholine stimulation. inhibition, % at 10 µM. 14% of 2,400 active;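 active = membrane potential signal drops by more than 5 SD from the mean control signal, in both duplicate plates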;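 note: plate controls were acetylcholine ECmax control wells for no effect and buffer only wells for full effect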
TRPC4 ctr mod = TRPC4 modulation by TRPC6 hit compounds, confirmation, selectivity assay for TRPC6 modulator project, cell-based, HEK293 TRPC4/mu-opioid, membrane potential dye, mouse | shares compounds with TRPC6 inh | membrane potential fluorescence | percent change from control (negative = decrease, positive = increase), % at 10 µM | 69% of 2,400 active | AID 488927, 2010;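 active = membrane potential signal moved up or down beyond 5 SD of buffer control wells, in both duplicate plates, actives on both sides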;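 note: plate controls were assay buffer wells for no effect and DAMGO maximal-effect wells for full effect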
TRPC4/MOR inh 2 = second selectivity test of TRPC6 modulators against mouse TRPC4. HEK293 TRPC4/mu-opioid, membrane potential dye fluorescence; stimulated with maximal-effect DAMGO. AID 488928. inhibition, % at 10 µM. shares compounds with TRPC6 inh. 55% of 2,400 active;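 active = drop in membrane potential signal beyond 5 SD of the control wells in both duplicate plates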;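 note: TRPC4 counter screen for TRPC6 hits run under conditions tuned for TRPC6 not TRPC4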
TRPC6 inh conf = mouse TRPC6 channel inhibitors, confirmation, HEK293 cells, membrane potential dye, duplicate. shares compounds with TRPC6 inh. ACh-evoked depolarization. inhibition, % at 10 µM. 43% of 3,300 active;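 active = fluorescence ratio falls more than 5 SD below the full-stimulation control mean, in both duplicate runs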;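 note: integrated fluorescence ratio of peak minus minimum over baseline after agonist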
TRPC6 act conf = mouse TRPC6 channel activators, confirmation, HEK293 cells, membrane potential dye, duplicate. shares compounds with TRPC6 inh. HEK293-TRPC6 membrane potential dye fluorescence, FDSS. activation, % at 10 µM. 11% of 2,800 active;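 active = ratio signal rise beyond 5 SD above unstimulated control wells' mean, seen in both duplicate runs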;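 note: plate controls were buffer EC0 wells for no effect and acetylcholine ECmax response for full effect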
An asterisk follows results filed as active; i = inactive; nt = no result given. Hits are enriched below; roughly 2.3% of the tested compounds scored in any of these assays.

SMILES | TRPC4 PAM | TRPC6 act | TRPC4 act | TRPC6 inh | TRPC4 block | HEK293 MPD ctr-2 | HEK293 MPD ctr 2-2 | TRPC4 ctr mod | TRPC4/MOR inh 2 | TRPC6 inh conf | TRPC6 act conf | others
COc1ccc(CCNC(=O)C/C(C)=N/NC(=O)c2cnccn2)cc1 | i | i | i | i | i | nt | nt | nt | nt | nt | nt
Clc1ccc(SCCCCN2CCOCC2)cc1 | i | i | i | i | i | nt | nt | nt | nt | nt | nt
CN(c1cccc(NS(=O)(=O)c2cccs2)c1)S(C)(=O)=O | i | i | i | -6.1* | i | i | i | i | i | i | i
CCN1CCN(S(=O)(=O)c2ccc(C(=O)Nc3sc4c(c3C(N)=O)CCN(CC)C4)cc2)CC1 | i | i | i | -10* | i | -144%* | i | -27%* | 37%* | 58%* | i
c1ccc(C[C@H]2CNCCN2CCCCC2CCCCC2)cc1 | i | i | i | -6* | i | i | i | i | 48%* | i | i
CC(=O)c1ccc(N(CC(=O)NCCc2ccccc2)C(=O)c2csnn2)cc1 | i | i | i | i | i | nt | nt | nt | nt | nt | nt
COc1ccccc1Nc1nc(N)nc(CN2CCC(Cc3ccccc3)CC2)n1 | i | i | i | -6.5* | i | 100%* | i | i | 84%* | 47%* | nt
Cc1cc(C=O)c(C)n1-c1ccc(Oc2ccc([N+](=O)[O-])cn2)cc1 | i | i | i | i | i | nt | nt | nt | nt | nt | nt
CCS(=O)(=O)Nc1cc2c3c(c1)CCC(=O)N3CCC2 | i | i | i | i | i | nt | nt | nt | nt | nt | nt
N#C/C(=C\c1ccc(N2CCOCC2)o1)C(=O)NCCc1ccccc1 | i | 14* | i | i | i | 774%* | 135%* | 129%* | i | i | 96%*
CCCc1nc(N2CCOCC2)c(C#N)c2c1CCCC2 | i | i | i | i | i | nt | nt | nt | nt | nt | nt
CCOc1ccc(CSC(=N)N)cc1[N+](=O)[O-] | i | i | 77* | i | i | nt | nt | nt | nt | nt | nt
Cc1csc2ncnc(N3CCN(C(=S)Nc4ccc(F)cc4F)CC3)c12 | i | i | i | i | i | nt | nt | nt | nt | nt | nt
CCCCNC(=O)c1cc(C)nn1-c1ccccc1 | i | i | i | i | i | nt | nt | nt | nt | nt | nt
CCN(CC)CCN(Cc1cc2cc3c(cc2[nH]c1=O)OCO3)C(=S)NCc1ccco1 | i | i | i | -5.5* | i | i | i | i | 58%* | i | nt
Cc1onc(-c2c(Cl)cccc2Cl)c1NC(=O)N1CCSCC1 | i | 12* | i | i | i | i | i | i | i | i | i
O=C(Cn1cc([N+](=O)[O-])cn1)Nc1ccccn1 | i | i | i | i | i | nt | nt | nt | nt | nt | nt
CCOc1ccc(NC(C)c2cc(Cl)ccc2O)cc1 (configuration not stated) | i | i | i | -5.2* | i | i | i | -15%* | 38%* | i | i
Cc1cc(=O)oc2cc(OCC(=O)N3CCC(C(N)=O)CC3)ccc12 | i | i | i | i | i | nt | nt | nt | nt | nt | nt
Cc1cccn2cc(-c3c[nH]c4ccccc34)nc12 | i | i | i | -6.7* | -6* | -113%* | i | -28%* | 70%* | 68%* | i
CN(C)C(=O)c1c2c(nc3ccccc13)-c1ccccc1CC2 | i | i | i | -5.7* | i | i | i | i | i | i | i
Cc1ccc(S(=O)(=O)Nc2ccc(C(=O)N3CCCC3)cc2)cc1 | i | i | i | i | i | nt | nt | nt | nt | nt | nt
OC(CC#CCN1CCCC1)(c1ccccc1)c1ccccc1 | i | i | i | -5.3* | i | 114%* | 63%* | 15%* | i | 65%* | nt
